The text below walks through data of paper PMC4721940 (Journal of enzyme inhibition and medicinal chemistry, 2015).

Data set [1] deals with T1, human neutrophil elastase (HNE) (Homo sapiens, UniProt P08246).
T1 sequence (P08246 30-247 limits assumed): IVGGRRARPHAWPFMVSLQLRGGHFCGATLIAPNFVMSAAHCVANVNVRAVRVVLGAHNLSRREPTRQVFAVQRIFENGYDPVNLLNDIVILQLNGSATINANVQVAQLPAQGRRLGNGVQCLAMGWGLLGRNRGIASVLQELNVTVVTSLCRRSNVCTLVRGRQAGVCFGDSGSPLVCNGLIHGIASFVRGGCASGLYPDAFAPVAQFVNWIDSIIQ
Briefly: HNE inhibition assay. The data set is classed as biochemical. In outline:
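Human neutrophil elastase (20 mU/mL) in 200 mM Tris-HCl pH 7.5 with 0.01% BSA and 0.05% Tween-20, pre-incubated 5 min with test compound (DMSO final 1%). Started with 25 μM MeOSuc-Ala-Ala-Pro-Val-AMC. Fluorescence (ex 355/em 460 nm) read every 30 s for 10 min at 25 °C.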

Data set [2] can be described thus: Spontaneous hydrolysis in phosphate buffer. The following applies: after 60 min in aqueous buffer, absorbance at 325 nm. Type of data set: physicochemical. In short, it runs like this:
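Test compound in 0.05 M phosphate buffer, pH 7.3, at 25 °C. Absorbance at each compound's absorption maximum read over time until no further decrease (A∞). k′ taken from the slope of log(At–A∞) vs time; t1/2 = 0.693/k′.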

Data set [3] deals with T1, human neutrophil elastase (HNE). Briefly: HNE inhibition constant. Type of data set: biochemical.
Another data set can be described thus: Stability in human serum. The data set is classed as in vitro ADME. The following applies: 25 °C. In outline: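 Serum prepared by clotting fresh human blood 1 h at room temperature. Test compound (10 mM DMSO stock) added to serum and incubated at 25 °C. Timed aliquots quenched in acetonitrile and centrifuged 5 min at 10 000g. Analysed by RP-HPLC: C18 column, acetonitrile/water 65/35 with 0.1% TFA, 1 mL/min, 40 °C, diode-array detection 200–300 nm. Remaining compound calculated from peak area.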

The target in the next data set is T2, HNE (Homo sapiens, UniProt P08246).
T2 sequence (P08246 30-247 limits assumed): T1 sequence (P08246 30-247 limits assumed)
Nature of the data set: Reactivation of the HNE–inhibitor complex after ultrafiltration. To be noted: 25 μM inhibitor, data not shown. Type of data set: biochemical.

On to `CCOC(=O)c1nn(Cc2cccc(C)c2)c2ccccc2c1=O` [Compound 6, Ethyl 1-(3-methylbenzyl)-4-oxo-1,4-dihydrocinnoline-3-carboxylate], for which the “HNE inhibitory activity (in words)” value in data set [1] was “completely inactive”.

With `Cc1cccc(C(=O)n2ncc(=O)c3cc([N+](=O)[O-])ccc32)c1` [Compound 21a, 1-(3-Methylbenzoyl)-6-nitrocinnolin-4(1H)-one], the Extent of hydrolysis entry in data set [2] was “hydrolyzed almost completely”.

As to `Cc1cccc(C(=O)n2nc(C(=O)O)c(=O)c3ccccc32)c1` [Compound 8, 1-(3-Methylbenzoyl)-4-oxo-1,4-dihydrocinnoline-3-carboxylic acid], the “HNE inhibitory activity (in words)” value in data set [1] is “loss of activity”.

For the compound `Cc1cccc(C(=O)N2NCC(O)c3ccccc32)c1` (stereo not drawn) [Compound 19, (4-Hydroxy-3,4-dihydrocinnolin-1(2H)-yl)(m-tolyl)meyhanone], the “HNE inhibitory activity (in words)” value in data set [1] is reported as “completely devoid of activity”.

With `Cc1cccc(C(=O)n2nc(-c3ccccc3)c(=O)c3ccccc32)c1` [Compound 11a, 1-(3-Methylbenzoyl)-3-phenylcinnolin-4(1H)-one], the “HNE inhibitory activity (in words)” value in data set [1] is reported as “loss of activity”.

`Cc1cccc(C(=O)n2nc(CO)c(=O)c3ccccc32)c1` [Compound 11d, 3-(Hydroxymethyl)-1-(3-methylbenzoyl)cinnolin-4(1H)-one]: the “HNE inhibitory activity (in words)” value in data set [1] was “loss of activity”.

A word on the Ki: it is a measure of affinity in units of concentration, obtained from inhibition or displacement. Read a high Ki as a looser hold on the target. `Cc1cccc(C(=O)n2ncc(=O)c3ccccc32)c1` [Compound 18a, 1-(3-Methylbenzoyl)cinnolin-4(1H)-one]: the Ki in data set [3] came out at 75 nM. The “Type of HNE inhibition” value in data set [3] (double-reciprocal Lineweaver–Burk plots) is recorded as “competitive inhibitors”. For the same compound, the “percent of initial compound remaining” value in the data set “Stability in human serum” (5 min of incubation) is given as under 3%. In “Stability in human serum” (after 10 min), the compound remaining entry is given as “essentially no detectable compounds”. Further, the “Recovery of HNE activity after removing free inhibitor” value on HNE is “fully reversible”.

As for `CCOC(=O)c1nn(C)c2ccccc2c1=O` [Compound 5, Ethyl 1-methyl-4-oxo-1,4-dihydrocinnoline-3-carboxylate], the “HNE inhibitory activity (in words)” value in data set [1] is “completely inactive”.
